# From ChEMBL document CHEMBL1800024, “A novel class of trans-methylpyrazoline analogs of combretastatins: synthesis and in-vitro biological testing” (Eur J Med Chem, 2011)
# Key:
# [1] = tested on: L1210; assay: Cytotoxicity against mouse L1210 cells after 72 hrs by MTT assay; format: functional, cell-based; details: L1210, 72 h
# Summary of the method: (§1)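 Murine B16 melanoma and L1210 lymphoma cells in culture were exposed to compound continuously for 72 h. Viability was read by MTT assay, and IC₅₀ was derived from growth inhibition.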
# [2] = tested on: B16; assay: Cytotoxicity against mouse B16 cells after 72 hrs by MTT assay; format: functional, cell-based; details: B16, 72 h; summary of the method: as §1
# [3] = tested on: SF-295; assay: Growth inhibition of human SF295 cells; format: functional
# [4] = tested on: T47D; assay: Growth inhibition of human T47D cells; format: functional; details: read-out: pTGI
# [5] = tested on: LOX IMVI; assay: Growth inhibition of human LOXIMVI cells; format: functional
# [6] = tested on: NCI-H23; assay: Growth inhibition of human NCI-H23 cells; format: functional
# [7] = tested on: U-251; assay: Growth inhibition of human U251 cells; format: functional
# [8] = tested on: SK-MEL-5; assay: Growth inhibition of human SK-MEL-5 cells; format: functional
# [9] = tested on: SF-539; assay: Growth inhibition of human SF539 cells; format: functional
# [10] = tested on: SNB-19; assay: Growth inhibition of human SNB19 cells; format: functional
# [11] = tested on: MDA-MB-435; assay: Cytotoxicity against human MDA-MB-435 cells after 48 hrs by SRB assay; format: functional, cell-based; details: MDA-MB-435, 48 h
# [12] = tested on: RXF 393; assay: Growth inhibition of human RXF393 cells; format: functional
# [13] = tested on: SK-OV-3; assay: Growth inhibition of human SKOV3 cells; format: functional
# [14] = tested on: NCI-H522; assay: Growth inhibition of human NCI-H522 cells; format: functional
# [15] = tested on: MDA-MB-435; assay: Ratio of EC50 for interphase microtubule depolymerization in rat A10 cells to IC50 for cytotoxicity against human MDA-MB-435 cells; format: functional
# [16] = tested on: BT-549; assay: Growth inhibition of human BT549 cells; format: functional
# [17] = tested on: MDA-MB-231; assay: Growth inhibition of human MDA-MB-231 cells; format: functional
# [18] = tested on: A10; assay: Induction of interphase microtubule depolymerization in rat A10 cells; format: functional, cell-based
# [19] = tested on: NCI-H322M; assay: Growth inhibition of human NCI-H322M cells; format: functional
# [20] = tested on: MOLT-4; assay: Growth inhibition of human MOLT4 cells; format: functional
# [21] = tested on: HCT-116; assay: Growth inhibition of human HCT116 cells; format: functional
# [22] = tested on: Malme-3M; assay: Growth inhibition of human MALME-3M cells; format: functional
# [23] = tested on: HL-60(TB); assay: Growth inhibition of human HL-60(TB) cells; format: functional
# [24] = Aqueous solubility of the compound; format: physicochemical
# Summary of the method: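 Maximum aqueous solubility was measured with a modified filter-plate solubility protocol.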
# [25] = tested on: UACC-257; assay: Growth inhibition of human UACC257 cells; format: functional
# [26] = tested on: CAKI-1; assay: Growth inhibition of human Caki1 cells; format: functional
structure (smiles),measurement,setting,value
COc1cc([C@@H]2C(C)=NN(C(C)=O)[C@H]2c2ccccc2)cc(OC)c1OC (relative stereo),IC50,[1],47 µM
same,IC50,[2],> 100 µM
COc1cc([C@@H]2C(C)=NN(C(C)=O)[C@H]2c2ccc(C)cc2)cc(OC)c1OC (relative stereo),IC50,[1],6 µM
same,IC50,[2],45.5 µM
COc1cc([C@@H]2C(C)=NN(C(C)=O)[C@H]2c2ccc(Cl)cc2)cc(OC)c1OC (relative stereo),IC50,[1],> 100 µM
same,IC50,[2],> 100 µM
COc1cc([C@@H]2C(C)=NN(C(C)=O)[C@H]2c2ccc(Br)cc2)cc(OC)c1OC (relative stereo),IC50,[1],33 µM
same,IC50,[2],> 100 µM
COc1cc([C@@H]2C(C)=NN(C(C)=O)[C@H]2c2ccc([N+](=O)[O-])cc2)cc(OC)c1OC (relative stereo),IC50,[1],> 100 µM
same,IC50,[2],> 100 µM
COc1ccc([C@H]2[C@H](c3cc(OC)c(OC)c(OC)c3)C(C)=NN2C(C)=O)cc1 (relative stereo),IC50,[1],8.4 µM
same,IC50,[2],95 µM
COc1cc([C@@H]2C(C)=NN(C(C)=O)[C@H]2c2cccc([N+](=O)[O-])c2)cc(OC)c1OC (relative stereo),IC50,[1],> 100 µM
same,IC50,[2],> 100 µM
COc1cc([C@@H]2C(C)=NN(C(C)=O)[C@H]2c2ccc(Cl)c(Cl)c2)cc(OC)c1OC (relative stereo),IC50,[1],36 µM
same,IC50,[2],> 100 µM
COc1ccc([C@H]2[C@H](c3cc(OC)c(OC)c(OC)c3)C(C)=NN2C(C)=O)cc1OC (relative stereo),IC50,[1],34 µM
same,IC50,[2],> 100 µM
COc1ccc([C@H]2[C@H](c3cc(OC)c(OC)c(OC)c3)C(C)=NN2C(C)=O)cc1O (relative stereo),GI50,[3],2.57 µM
same,TGI,[3]; read-out: pTGI,> 100 µM
same,TGI,[4],> 100 µM
same,GI50,[5],2.24 µM
same,TGI,[5]; read-out: pTGI,> 100 µM
same,GI50,[6],3.72 µM
same,TGI,[6]; read-out: pTGI,> 100 µM
same,GI50,[7],3.24 µM
same,TGI,[7]; read-out: pTGI,> 100 µM
same,GI50,[8],1.17 µM
same,TGI,[8]; read-out: pTGI (converted),14.1 µM
same,GI50,[9],0.741 µM
same,TGI,[9]; read-out: pTGI (converted),4.37 µM
same,GI50,[10],4.37 µM
same,TGI,[10]; read-out: pTGI,> 100 µM
same,IC50,[11],0.9 µM
same,GI50,[12],3.09 µM
same,TGI,[12]; read-out: pTGI,> 100 µM
same,GI50,[13],2.19 µM
same,TGI,[13]; read-out: pTGI (converted),9.55 µM
same,GI50,[14],0.372 µM
same,TGI,[14]; read-out: pTGI (converted),11.7 µM
same,Ratio,[15],4.5
same,GI50,[16],1.45 µM
same,TGI,[16]; read-out: pTGI,> 100 µM
same,IC50,[1],3.3 µM
same,GI50,[17],4.07 µM
same,TGI,[17]; read-out: pTGI,> 100 µM
same,EC50,[18],4.1 µM
same,GI50,[19],4.27 µM
same,TGI,[19]; read-out: pTGI (converted),51.3 µM
same,GI50,[20],5.75 µM
same,TGI,[20]; read-out: pTGI,> 100 µM
same,GI50,[21],3.02 µM
same,TGI,[21]; read-out: pTGI (converted),34.7 µM
same,GI50,[22],0.891 µM
same,TGI,[22]; read-out: pTGI,> 100 µM
same,IC50,[2],6.8 µM
same,GI50,[23],1.78 µM
same,TGI,[23]; read-out: pTGI (converted),7.76 µM
same,solubility,[24],372 µM
same,GI50,[25],> 100 µM
same,TGI,[25]; read-out: pTGI,> 100 µM
same,GI50,[26],5.37 µM
same,TGI,[26]; read-out: pTGI,> 100 µM
COc1ccc([C@H]2[C@H](c3cc(OC)c(OC)c(OC)c3)C(C)=NN2C(C)=O)cc1[N+](=O)[O-] (relative stereo),IC50,[1],32.5 µM
same,IC50,[2],> 100 µM
COc1ccc(OC)c([C@H]2[C@H](c3cc(OC)c(OC)c(OC)c3)C(C)=NN2C(C)=O)c1 (relative stereo),IC50,[1],> 100 µM
same,IC50,[2],> 100 µM
COc1cc([C@@H]2C(C)=NN(C(C)=O)[C@H]2c2cc(OC)c(OC)c(OC)c2)cc(OC)c1OC (relative stereo),IC50,[1],> 100 µM
same,IC50,[2],> 100 µM
COc1ccc(/C=C\c2cc(OC)c(OC)c(OC)c2)cc1O [COMBRETASTATIN A4],IC50,[1],0.003 µM
same,IC50,[2],0.002 µM
